Source: ChEMBL document CHEMBL1125392, “Antitumor agents. 124. New 4 beta-substituted aniline derivatives of 6,7-O,O-demethylene-4'-O-demethylpodophyllotoxin and related compounds as potent inhibitors of human DNA topoisomerase II” (J Med Chem, 1992)

Experiments:
Nucleic Acid = experiment: Effect on cellular protein DNA complex formation(%) at 10 uM in comparison with etoposide; assay type: functional
[1] = Concentration required for 50% reduction in KB cell number after 3-day incubation; assay type: functional, cell-based, Homo sapiens
[2] = biological target: DNA topoisomerase II (Homo sapiens) (UniProt P11388+Q02880); experiment: Inhibition of human DNA Topoisomerase II; assay type: protein assay
Summary of the method: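 Human DNA topoisomerase II catalytic inhibition was tested at five concentrations (10, 20, 25, 50 and 100 μM). ID50 was set from the degree of inhibition observed across these concentrations.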

SMILES | Complex formation (Nucleic Acid) [%] | IC50 [1] [µM] | ID50 [2] [µM]
COc1cc([C@@H]2c3cc4c(cc3[C@@H](Nc3ccc([N+](=O)[O-])cc3)[C@H]3COC(=O)[C@H]23)OCO4)cc(OC)c1O | 323 | 0.49 | –
CCOC(=O)c1ccc(N[C@@H]2c3cc(OC)c(OC)cc3[C@@H](c3cc(OC)c(O)c(OC)c3)[C@H]3C(=O)OC[C@@H]32)cc1 | 127 | < 0.7 | 100
COc1cc2c(cc1OC)[C@@H](Nc1ccc([N+](=O)[O-])cc1)[C@H]1COC(=O)[C@@H]1[C@@H]2c1cc(OC)c(O)c(OC)c1 | 75 | 1.3 | 100
COc1cc([C@@H]2c3cc(O)c(O)cc3[C@@H](Nc3cccc(O)c3)[C@H]3COC(=O)[C@H]23)cc(OC)c1O | 18 | > 2.1 | 20
COc1cc([C@@H]2c3cc(O)c(O)cc3[C@@H](Nc3ccccc3)[C@H]3COC(=O)[C@H]23)cc(OC)c1O | 84 | > 2.2 | 25
CCOC(=O)c1ccc(N[C@@H]2c3cc(O)c(O)cc3[C@@H](c3cc(OC)c(OC)c(OC)c3)[C@H]3C(=O)OC[C@@H]32)cc1 | 22 | > 1.8 | 100
COc1cc([C@@H]2c3cc(O)c(O)cc3[C@@H](Nc3ccc(F)cc3)[C@H]3COC(=O)[C@H]23)cc(OC)c1O | 52 | > 2.1 | 25
COc1cc2c(cc1OC)[C@@H](Nc1ccc(F)cc1)[C@H]1COC(=O)[C@@H]1[C@@H]2c1cc(OC)c(OC)c(OC)c1 | 8 | 7.6 | > 100
COc1cc2c(cc1OC)[C@@H](Nc1ccc(C#N)cc1)[C@H]1COC(=O)[C@@H]1[C@@H]2c1cc(OC)c(OC)c(OC)c1 | 12 | 5.8 | > 100
CCOC(=O)c1ccc(N[C@@H]2c3cc(O)c(O)cc3[C@@H](c3cc(OC)c(O)c(OC)c3)[C@H]3C(=O)OC[C@@H]32)cc1 | 138 | 1.46 | 20
COc1cc([C@@H]2c3cc(O)c(O)cc3[C@@H](Nc3ccc(F)cc3)[C@H]3COC(=O)[C@H]23)cc(OC)c1OC | 11 | > 2 | 50
COc1cc([C@@H]2c3cc(O)c(O)cc3[C@@H](Nc3ccc([N+](=O)[O-])cc3)[C@H]3COC(=O)[C@H]23)cc(OC)c1OC | 23 | > 1.9 | > 100
COc1cc([C@@H]2c3cc(O)c(O)cc3[C@@H](Nc3cccc(O)c3)[C@H]3COC(=O)[C@H]23)cc(OC)c1OC | 4 | > 2 | 50
COc1cc2c(cc1OC)[C@@H](Nc1ccc(F)cc1)[C@H]1COC(=O)[C@@H]1[C@@H]2c1cc(OC)c(O)c(OC)c1 | 108 | 0.78 | 50
COc1cc([C@@H]2c3cc(O)c(O)cc3[C@@H](Nc3ccc([N+](=O)[O-])cc3)[C@H]3COC(=O)[C@H]23)cc(OC)c1O | 99 | 1.5 | 20
COc1cc([C@@H]2c3cc(O)c(O)cc3[C@@H](Nc3ccc(C#N)cc3)[C@H]3COC(=O)[C@H]23)cc(OC)c1O | 62 | 2 | 20
CCOC(=O)c1ccc(N[C@@H]2c3cc(OC)c(OC)cc3[C@@H](c3cc(OC)c(OC)c(OC)c3)[C@H]3C(=O)OC[C@@H]32)cc1 | 9 | 5.5 | > 100
COc1cc([C@@H]2c3cc4c(cc3[C@@H](O[C@@H]3O[C@@H]5CO[C@@H](C)O[C@H]5[C@H](O)[C@H]3O)[C@H]3COC(=O)[C@H]23)OCO4)cc(OC)c1O [ETOPOSIDE] | 100 | 0.2 | –
COc1cc2c(cc1OC)[C@@H](Nc1ccc([N+](=O)[O-])cc1)[C@H]1COC(=O)[C@@H]1[C@@H]2c1cc(OC)c(OC)c(OC)c1 | 8 | 7.3 | > 100
COc1cc([C@@H]2c3cc4c(cc3[C@@H](Nc3ccc(F)cc3)[C@H]3COC(=O)[C@H]23)OCO4)cc(OC)c1O | 213 | 0.24 | –
COc1cc2c(cc1OC)[C@@H](Nc1ccc(C#N)cc1)[C@H]1COC(=O)[C@@H]1[C@@H]2c1cc(OC)c(O)c(OC)c1 | 125 | < 0.77 | 50
CCOC(=O)c1ccc(N[C@@H]2c3cc4c(cc3[C@@H](c3cc(OC)c(O)c(OC)c3)[C@H]3C(=O)OC[C@@H]32)OCO4)cc1 | 207 | 0.84 | –
COc1cc([C@@H]2c3cc4c(cc3[C@@H](Nc3ccc(C#N)cc3)[C@H]3COC(=O)[C@H]23)OCO4)cc(OC)c1O | 211 | 0.64 | –
COc1cc([C@@H]2c3cc(O)c(O)cc3[C@@H](Nc3ccc(C#N)cc3)[C@H]3COC(=O)[C@H]23)cc(OC)c1OC | 33 | > 2 | > 100
COc1cc([C@@H]2c3cc(O)c(O)cc3[C@@H](Nc3ccccc3)[C@H]3COC(=O)[C@H]23)cc(OC)c1OC | 9 | > 2.1 | 50
